How the values were obtained:
Format in all cases: functional
Mus musculus [1] = experiment: Analgesic activity determined by its ability to inhibit phenylbenzoquinone (PBQ, ip) induced abdominal writhing at dose of 3 mg/kg; conditions: Abdomen
Method in brief: (§1)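 Male CD mice, 18–22 g, groups of 10, fasted overnight. Dosed orally in 1% methylcellulose 60 min before ip phenylbenzoquinone (2 mg/kg, 0.02% aqueous). Writhes (abdominal contractions, lordosis, hindlimb extension) counted over 10 min, starting 5 min after PBQ. Group means and standard errors taken; percent inhibition calculated against vehicle controls.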

Mus musculus [2] = experiment: Analgesic activity determined by its ability to inhibit phenylbenzoquinone (PBQ, ip) induced abdominal writhing at dose of 30 mg/kg; conditions: Abdomen; method in brief: as §1
Rattus norvegicus [3] = experiment: Antiinflammatory activity was evaluated by the inhibition of rat carrageenan foot edema (CFE) assay at the dose of 3 mg/kg
Method in brief: (§2)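 Rats, six per dose. Oral dosing 1 h before carrageenan injection, as a suspension in 0.25% (w/v) agar in water, 3.0 mL per animal. Hindpaw volume read by mercury displacement just after injection and 3 h later. Percent inhibition of mean swelling relative to vehicle controls; unpaired Student's t test.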

Mus musculus [4] = experiment: Analgesic activity determined by its ability to inhibit phenylbenzoquinone (PBQ, ip) induced abdominal writhing at dose of 10 mg/kg; conditions: Abdomen; method in brief: as §1
Rattus norvegicus [5] = experiment: Antiinflammatory activity was evaluated by the inhibition of rat carrageenan foot edema (CFE) assay at the dose of 10 mg/kg; method in brief: as §2
Rattus norvegicus [6] = experiment: Gastric haemorrhage at the dose of 10 mg/kg expressed as the number of rats with lesions per 6 number of rats (lesions per animal=4.2)
Method in brief: (§3)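 Male Sprague-Dawley rats, 120–200 g, six per group, weight-sorted and fasted overnight. Given orally as a suspension in 0.5% methocal. Killed by CO2 4 h later. Stomachs everted and washed, and mucosal lesions counted visually under 3× magnification. Scored as rats with lesions per total, with lesions per animal.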

Rattus norvegicus [7] = experiment: Antiinflammatory activity was evaluated by the inhibition of rat carrageenan foot edema (CFE) assay at the dose of 1 mg/kg; method in brief: as §2
Rattus norvegicus [8] = experiment: Gastric haemorrhage at the dose of 30 mg/kg expressed as the number of rats with lesions per 6 number of rats; method in brief: as §3
Rattus norvegicus [9] = experiment: Gastric haemorrhage at the dose of 10 mg/kg expressed as the number of rats with lesions per 6 number of rats; method in brief: as §3
Rattus norvegicus [10] = experiment: Gastric haemorrhage at the dose of 30 mg/kg expressed as the number of rats with lesions per 6 number of rats (lesions per animal=1.7); method in brief: as §3
Rattus norvegicus [11] = experiment: Compound was evaluated for the effective dose required for the inhibition of rat carrageenan foot edema (CFE) assay

Structure (SMILES)	inhibition in vivo at 30 mg/kg (Mus musculus [2]) [%]	inhibition in vivo at 3 mg/kg (Rattus norvegicus [3]) [%]	inhibition in vivo at 10 mg/kg (Rattus norvegicus [5]) [%]	inhibition in vivo at 1 mg/kg (Rattus norvegicus [7]) [%]	other results
CC(C(=O)O)c1ccc2c(c1)Oc1ccccc1CO2 (stereo not drawn)	91	27	42	21	inhibition in vivo at 3 mg/kg (Mus musculus [1]): 38%; inhibition in vivo at 10 mg/kg (Mus musculus [4]): 70%; No. of rats with lesions (Rattus norvegicus [6]): 5; No. of rats with lesions (Rattus norvegicus [8]): 6
COC(=O)C(C)c1ccc2c(c1)Oc1ccccc1CO2 (stereo not drawn)		32	56	23	No. of rats with lesions (Rattus norvegicus [9]): 0; No. of rats with lesions (Rattus norvegicus [10]): 5
O=C(O)Cc1ccc2c(c1)Oc1cc(Cl)ccc1CO2	26	19	5	11	
CC(=O)Nc1ccc2c(c1)COc1ccc(CC(=O)O)cc1O2	-55	16	23	35	
O=C(O)Cc1ccc2c(c1)Oc1ccccc1CO2	26	10	40	24	
CC(CO)c1ccc2c(c1)Oc1ccccc1CO2 (stereo not drawn)		19	45	9	
O=C(O)Cc1ccc2c(c1)COc1ccccc1O2	37	9	16	12	
O=C(O)Cc1ccc2c(c1)Oc1ccccc1OC2		6	5		
O=C(O)Cc1ccc2c(c1)OCc1ccccc1O2		53	49	28	
CC(C(=O)O)c1ccc2c(c1)OCc1ccccc1O2 (stereo not drawn)	70	45	43	43	
CC(=O)NCCOC(=O)C(C)c1ccc2c(c1)Oc1ccccc1CO2 (stereo not drawn)		15	28	7	
CCC(=O)OC(C)OC(=O)C(C)c1ccc2c(c1)Oc1ccccc1CO2 (stereo not drawn)		15	12	6	
O=C(O)Cc1ccc2c(c1)Oc1ccc(Cl)cc1CO2	82	23	28	21	
COc1ccc2c(c1)c(CC(=O)O)c(C)n2C(=O)c1ccc(Cl)cc1 [INDOMETHACIN]		56	67	33	
O=C(O)Cc1ccc2c(c1)OCc1ccccc1C2=O [OXEPINAC]					ED50 (Rattus norvegicus [11]): 3.7 mg/kg
Cc1cc(CC(=O)O)n(C)c1C(=O)c1ccc(Cl)cc1 [ZOMEPIRAC]	91	82		61	

Reference: ChEMBL document CHEMBL1123337, “Synthesis and antiinflammatory/analgesic activities of 11H-dibenzo[b, e,][1,4]dioxepinacetic acids” (J Med Chem, 1986)
